Data reported in ChEMBL document CHEMBL1268876, “Intrinsic electrophilicity of the 4-methylsulfonyl-2-pyridone scaffold in glucokinase activators: role of glutathione-S-transferases and in vivo quantitation of a glutathione conjugate in rats” (Bioorg Med Chem Lett, 2010).

Legend:
Liver microsomes [1] = assay: Metabolic stability in human liver microsomes assessed as formation of compound at 10 uM in presence of 5 mM GSH and 1.3 mM NADPH by UV chromatography; assay type: ADME, Microsome
Summary of the method: (§1)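 Test compound at 10 µM with 5 mM GSH in human liver microsomes (NADPH-supplemented or not), human liver cytosol, or human placental GST. Incubated 60 min at 37 °C in a shaking water bath open to air; microsomal and cytosolic reactions started by adding the matrix. Controls lacked NADPH and/or GSH. Quenched with ice-cold acetonitrile containing 0.1% formic acid, then centrifuged. Supernatant analyzed by LC–MS/MS with UV detection at 300 nm.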

Liver microsomes [2] = assay: Metabolic stability in human liver microsomes assessed as formation of compound at 10 uM in presence of 5 mM GSH and in absence of NADPH by UV chromatography; assay type: ADME, Microsome; summary of the method: as §1
[3] = Metabolic stability in human liver cytosol assessed as formation of compound at 10 uM in presence of 5 mM GSH and 1.3 mM NADPH by UV chromatography; assay type: ADME; summary of the method: as §1
[4] = Chemical stability assessed as formation of compound 2 in pH 7.4 phosphate buffer in presence of 5 mM GSH for 60 mins at 37 degC at 10 uM by UV chromatography; assay type: physicochemical; conditions: pH 7.4, 1 h
Summary of the method: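 Test compound at 10 µM in 0.1 M phosphate buffer, pH 7.4, with or without 5 mM GSH, 60 min at 37 °C in a shaking water bath open to air. Stopped with ice-cold acetonitrile containing 0.1% formic acid, then centrifuged. Supernatant analyzed by LC–MS/MS and UV (300 nm) on a C18 column with an ammonium formate/acetonitrile gradient.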

[5] = Metabolic stability in presence of human placental GST assessed as formation of compound at 10 uM in presence of 5 mM GSH and 1.3 mM NADPH by UV chromatography; assay type: ADME; summary of the method: as §1

| Compound | Stability (Liver microsomes [1]) | Stability (Liver microsomes [2]) | Stability [3] | Stability [4] | Stability [5] |
| --- | --- | --- | --- | --- | --- |
| Cc1cnc(NC(=O)[C@H](CC2CCCC2)n2ccc(S(C)(=O)=O)cc2=O)cn1 | Unstable | Unstable | Unstable | Unstable | Unstable |
| Cc1cnc(NC(=O)[C@H](CC2CCCC2)n2ccccc2=O)cn1 | Stable | Stable | Stable | Stable | Stable |
| Cc1cnc(NC(=O)[C@H](CC2CCCC2)n2cc(S(C)(=O)=O)ccc2=O)cn1 | Stable | Stable | Stable | Stable | Stable |
| Cc1cnc(NC(=O)[C@H](CC2CCCC2)n2cccc(S(C)(=O)=O)c2=O)cn1 | Stable | Stable | Stable | Stable | Stable |
| Cc1cnc(NC(=O)[C@H](CC2CCCC2)n2ccc(Br)cc2=O)cn1 | Stable | Stable | Unstable | Stable | Unstable |
